Measured values of several laboratories.

Structure (SMILES) | method | pH | chromatographic logD
CO[C@H](C(=O)N1Cc2c(-c3ccc(C(=O)N4CCCc5ccccc54)cc3)cnn2C[C@H]1C(C)C)c1ccccc1 (single isomer, unassigned) | HPLC | pH 7.4 | 5.4
CC1=C(C(N)=O)C(=O)/C(=C\c2cc(C)n(-c3ccccc3C(F)(F)F)c2C)N1 | HPLC | pH 7.4 | 2.8
CCc1nnc(NC(=O)c2nc(-c3ccc(Cl)cc3)n3c2CCCCC3)s1 |  | pH 7.4 | 6.8
CCOC(=O)C1=C(C)N/C(=C/c2cc(C)n(-c3ccncc3)c2C)C1=O | HPLC | pH 7.4 | 1.9
CO[C@H](C(=O)N1Cc2c(-c3ccc(C(=O)N4CCCc5ccccc54)cn3)cnn2C[C@H]1C(C)C)c1cnn(C)c1 (single isomer, unassigned) | HPLC | pH 7.4 | 3.1
CC(C)(C)C1=CC(=NNC(=O)c2ccc([N+](=O)[O-])cc2)C=C(C(C)(C)C)C1=O | HPLC | pH 7.4 | 4.9
CC1=C(C#N)[C@@H](c2ccc(C#N)cc2S(C)(=O)=O)NC(=O)N1c1cccc(C(F)(F)F)c1 | HPLC | pH 7.5 | 2.7
N#CC(c1ccc(CNc2cccc3c2CN(C2CCC(=O)NC2=O)C3=O)cc1)N1CCOCC1 (stereo not shown) | HPLC | pH 7.4 | 2
CCn1cnnc1C1CCN(C(=O)c2cn3ccc(C)cc3n2)CC1 |  | pH 7.4 | 1.2
C[C@@H]1Cn2ncc(-c3ccc(C(=O)N4CCCc5ccccc54)cc3)c2CN1C(=O)[C@H](C)c1ccccc1 | HPLC | pH 7.4 | 5.2
Cn1c(-c2nc3cc(C(=O)N4CCCC(N)C4)ccc3n2C)cc2ccccc21 (stereo not shown) | HPLC | pH 7.4 | 2.8
CCOC(=O)C1=C(C)N/C(=C/c2cc(C)n(-c3ccc(CN(C)C)cc3)c2C)C1=O | HPLC | pH 7.4 | 2.1
COc1ccc(-c2nc(C(=O)Nc3cccc(-c4nnc5n4CCCCC5)c3)cs2)cc1OC |  | pH 7.4 | 4.8
C[C@@H]1Cn2ncc(-c3ccc(C(=O)N4CCCc5ccccc54)cc3)c2CN1C(=O)Cc1ccccc1 | HPLC | pH 7.4 | 4.9
CCOC(=O)C1=C(C)N/C(=C/c2cc(C)n(-c3ccc(CN4CCOCC4)cc3)c2C)C1=O | HPLC | pH 7.4 | 2.5
CC1=C(C#N)[C@@H](c2ccc(C#N)cc2S(C)(=O)=O)N(C)C(=O)N1c1cccc(C(F)(F)F)c1 | HPLC | pH 7.5 | 3
CCOC(=O)C1=C(C)N/C(=C/c2cc(C)n(-c3ccc(SC)cc3)c2C)C1=O | HPLC | pH 7.4 | 3.3
Cc1cc(NC(=O)Nc2ccc3c(c2)OC(F)(F)O3)cc(C(F)(F)F)n1 | HPLC | pH 7.4 | 4.3
CC1=C(C(=O)OC(C)(C)C)C(=O)/C(=C\c2cc(C)n(-c3ccccc3C(F)(F)F)c2C)N1 | HPLC | pH 7.4 | 3.8
CO[C@H](C(=O)N1Cc2c(-c3ccc(C(=O)N4CCCc5ccccc54)cc3)cnn2C[C@H]1C(C)C)c1cnn(C)c1 (single isomer, unassigned) | HPLC | pH 7.4 | 4.2
CCOC(=O)C1=C(C)N/C(=C/c2ccn(-c3ccccc3C(F)(F)F)c2)C1=O | HPLC | pH 7.4 | 3
COc1cc(Cl)c(C(=O)N[C@@H](CN[C@H]2CC[C@@H](N)CC2)Cc2ccc(C#N)cc2)cc1-c1ccc(CN[C@H](C)c2ccc(C)cc2)o1 | HPLC | pH 7.5 | 2.9
